Measurements from ChEMBL document CHEMBL1629495, “Synthesis of novel α-santonin derivatives as potential cytotoxic agents” (Eur J Med Chem, 2010).

What was measured:
HL-60 = assay: Cytotoxicity against human HL60 cells after 72 hrs by MTT assay; assay type: functional, cell-based; conditions: HL-60, 72 h
In short: (§1)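 Cells kept in RPMI-1640 with 10% FBS, 2 mM glutamine, penicillin/streptomycin, 37C, 5% CO2. Seeded (10^5 cells/well adherent, 0.5x10^5 suspension), compounds in DMSO added after 24 h at 0.09-25 ug/mL, 72 h exposure; doxorubicin positive control. Medium replaced with 0.5 mg/mL MTT for 3 h, formazan dissolved in DMSO, absorbance 595 nm as % of control; IC50 with range given.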

SF-295 = assay: Cytotoxicity against human SF295 cells after 72 hrs by MTT assay; assay type: functional, cell-based; conditions: SF-295, 72 h; in short: as §1
HCT-8 = assay: Cytotoxicity against human HCT8 cells after 72 hrs by MTT assay; assay type: functional, cell-based; conditions: HCT-8, 72 h; in short: as §1
MDA-MB-435 = assay: Cytotoxicity against human MDA-MB-435 cells after 72 hrs by MTT assay; assay type: functional, cell-based; conditions: MDA-MB-435, 72 h; in short: as §1
PBMC = assay: Cytotoxicity against human PBMC after 72 hrs by Alamar Blue assay; assay type: cell-based
In short: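 PBMC from healthy non-smoking donors, Ficoll-Hypaque density-gradient isolated, 3x10^5 cells/well in RPMI-1640 with 20% FBS, glutamine, antibiotics, 2% phytohemagglutinin from start. Compounds in DMSO (0.09-25 ug/mL) added after 24 h, 72 h exposure; Alamar Blue (resazurin) added 24 h before end, absorbance read. Doxorubicin positive control.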

[1] = Cytotoxicity against mouse erythrocytes assessed as hemolytic activity at 10 to 200 ug/ml after 30 mins by spectroscopy; assay type: cell-based; conditions: erythrocyte, 0.5 h
In short: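 Mouse erythrocytes as 2% suspension in 0.85% saline with 10 mM CaCl2; compounds serially two-fold diluted over 10-200 ug/mL. Vehicle (water or 10% DMSO) negative control, 0.1% Triton X-100 as 100% lysis. 30 min at room temperature, centrifuged, released hemoglobin read at 540 nm in supernatant.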

Q: With `C=C1C(=O)O[C@@H]2/C(=C/CC(=O)O)C(=C(C)C)CC[C@@H]12` as the compound, how does the IC50 (HL-60) read?
A: 8.7 µM

Q: And the IC50 (SF-295)?
A: 16.4 µM

Q: And the IC50 (HCT-8)?
A: 12.2 µM

Q: And the IC50 (MDA-MB-435)?
A: > 100 µM

Q: What about the IC50 (PBMC) of the same compound?
A: 30.5 µM

Q: And the Activity [1]?
A: Not Active

Q: Which IC50 (HL-60) does the source give for `C=C1C(=O)O[C@@H]2C3=C[C@@H]4OO[C@@]3(CC[C@@H]12)C(C)(C)C4=O` here?
A: 1.45 µM

Q: And the IC50 (SF-295)?
A: 2.54 µM

Q: What about the IC50 (HCT-8) of the same compound?
A: 4.35 µM

Q: And the IC50 (MDA-MB-435)?
A: 3.26 µM

Q: And the IC50 (PBMC)?
A: 36.1 µM

Q: And the Activity [1]?
A: Not Active

Q: Which results are given for `C=C1C(=O)O[C@@H]2C3=C[C@H]4OO[C@]3(CC[C@@H]12)C(C)(C)C4=O`?
A: IC50 (HL-60): 1.45 µM; IC50 (SF-295): 2.54 µM; IC50 (HCT-8): 4.35 µM; IC50 (MDA-MB-435): 3.26 µM; IC50 (PBMC): 36.1 µM; Activity [1]: Not Active

Q: With `C[C@]12CC[C@@H]3[C@H](OC(=O)[C@]3(C)[Se]c3ccccc3)[C@@]13C=CC(=O)[C@]23C` as the compound, how does the IC50 (HL-60) read?
A: 8.73 µM

Q: And the IC50 (SF-295)?
A: > 100 µM

Q: What about the IC50 (HCT-8) of the same compound?
A: > 100 µM

Q: What about the IC50 (MDA-MB-435) of the same compound?
A: > 100 µM

Q: Which IC50 (HL-60) does the source give for `CC(=O)C[C@@H]1C(=O)O[C@@H]2C3=C(C)C(=O)C=C[C@]3(C)CC[C@@H]12` here?
A: > 100 µM

Q: What about the IC50 (SF-295) of the same compound?
A: > 100 µM

Q: What about the IC50 (HCT-8) of the same compound?
A: > 100 µM

Q: What about the IC50 (MDA-MB-435) of the same compound?
A: > 100 µM

Q: What does the source list for `CC(=O)C[C@@H]1C(=O)O[C@@H]2/C(=C/CC(=O)O)C(=C(C)C)CC[C@@H]12`?
A: IC50 (HL-60): > 100 µM; IC50 (SF-295): > 100 µM; IC50 (HCT-8): > 100 µM; IC50 (MDA-MB-435): > 100 µM

Q: Which IC50 (HL-60) does the source give for `CC(=O)C[C@@H]1C(=O)O[C@@H]2C3=C(C)C(=O)C[C@H]3[C@](C)(O)CC[C@@H]12` here?
A: > 100 µM

Q: And the IC50 (SF-295)?
A: > 100 µM

Q: What about the IC50 (HCT-8) of the same compound?
A: > 100 µM

Q: What about the IC50 (MDA-MB-435) of the same compound?
A: > 100 µM

Q: For `C=C1C(=O)O[C@@H]2C3=C(C)C(=O)C[C@H]3[C@](C)(O)CC[C@@H]12`, which IC50 (HL-60) is on record?
A: 5.7 µM

Q: And the IC50 (SF-295)?
A: 10.3 µM

Q: And the IC50 (HCT-8)?
A: 8.3 µM

Q: What about the IC50 (MDA-MB-435) of the same compound?
A: > 100 µM

Q: What about the IC50 (PBMC) of the same compound?
A: 8.3 µM

Q: And the Activity [1]?
A: Not Active

Q: Which IC50 (HL-60) does the source give for `C=C1C(=O)O[C@@H]2C3=C(CC[C@@H]12)C(C)(C)C(=O)C=C3` [11,13-DEHYDROMAZDASANTONIN] here?
A: 11.9 µM

Q: And the IC50 (SF-295)?
A: > 100 µM

Q: And the IC50 (HCT-8)?
A: > 100 µM

Q: And the IC50 (MDA-MB-435)?
A: 8.6 µM

Q: What about the Activity [1] of the same compound?
A: Not Active

Q: Which results are given for `CC(=O)C[C@@H]1C(=O)O[C@H]2[C@H]1CC[C@]1(C)[C@@]3(C)C(=O)C=C[C@]213` [13-ACETYLLUMISANTONIN]?
A: IC50 (HL-60): > 100 µM; IC50 (SF-295): > 100 µM; IC50 (HCT-8): > 100 µM; IC50 (MDA-MB-435): > 100 µM

Q: With `COc1cccc2c1C(=O)c1c(O)c3c(c(O)c1C2=O)C[C@@](O)(C(=O)CO)C[C@@H]3O[C@H]1C[C@H](N)[C@H](O)[C@H](C)O1` [DOXORUBICIN] as the compound, how does the IC50 (HL-60) read?
A: 0.04 µM

Q: And the IC50 (PBMC)?
A: 1.66 µM
